This is a sample that favours compounds with a hit; in the whole collection about 5.8% have one here.
Cl transport mod: modulators of human KCC2 chloride dependent transport. 2.2% of 190,000 active. KCC2 cells, thallium flux FluoZin-2 fluorescence. Q9H2X9. AID 1456. B-score of Tl+ flux slope (higher = more flux/activation; lower = inhibition) at 10 µM;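 active = thallium flux slope and its plate-corrected score both differing from the plate sample mean at a set confidence after two filtering rounds, in either direction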;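 note: slope of fluorescence scaled to starting intensity during 10 to 20 s after thallium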
Target sequence (Q9H2X9 whole entry, looked up): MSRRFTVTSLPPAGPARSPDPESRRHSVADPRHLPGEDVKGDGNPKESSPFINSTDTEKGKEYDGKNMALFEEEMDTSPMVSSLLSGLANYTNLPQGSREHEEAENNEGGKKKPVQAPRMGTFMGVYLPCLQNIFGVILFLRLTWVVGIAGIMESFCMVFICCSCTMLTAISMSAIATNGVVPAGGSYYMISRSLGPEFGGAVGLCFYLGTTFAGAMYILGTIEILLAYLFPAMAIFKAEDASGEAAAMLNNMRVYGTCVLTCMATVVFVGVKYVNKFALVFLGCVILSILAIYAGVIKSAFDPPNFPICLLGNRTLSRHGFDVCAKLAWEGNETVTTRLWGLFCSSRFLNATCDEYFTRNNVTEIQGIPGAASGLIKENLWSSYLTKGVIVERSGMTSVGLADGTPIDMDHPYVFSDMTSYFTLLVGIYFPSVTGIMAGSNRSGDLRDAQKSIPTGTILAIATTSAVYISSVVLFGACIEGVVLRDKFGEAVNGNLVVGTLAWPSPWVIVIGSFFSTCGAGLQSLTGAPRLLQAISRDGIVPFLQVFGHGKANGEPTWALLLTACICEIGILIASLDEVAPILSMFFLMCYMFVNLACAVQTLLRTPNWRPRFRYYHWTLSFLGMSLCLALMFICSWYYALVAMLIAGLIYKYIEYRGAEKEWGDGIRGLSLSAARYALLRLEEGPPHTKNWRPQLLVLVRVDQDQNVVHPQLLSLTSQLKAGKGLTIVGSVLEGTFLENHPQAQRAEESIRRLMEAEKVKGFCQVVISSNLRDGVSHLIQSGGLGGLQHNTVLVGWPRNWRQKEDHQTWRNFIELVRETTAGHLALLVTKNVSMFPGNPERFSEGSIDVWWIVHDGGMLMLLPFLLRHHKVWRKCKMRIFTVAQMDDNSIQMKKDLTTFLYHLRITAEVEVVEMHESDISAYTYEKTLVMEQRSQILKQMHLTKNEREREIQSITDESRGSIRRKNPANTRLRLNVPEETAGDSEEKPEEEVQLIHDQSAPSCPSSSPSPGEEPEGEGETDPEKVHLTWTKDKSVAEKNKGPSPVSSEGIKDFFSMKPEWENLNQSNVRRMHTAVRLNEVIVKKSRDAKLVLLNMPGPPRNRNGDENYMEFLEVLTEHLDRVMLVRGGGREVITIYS
ROMK mod: modulators of human ROMK potassium channel; P48048; 2% of 130,000 active; B-score at 10 µM; Tet-inducible ROMK, thallium flux fluorescence; actives lie on both sides;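 active = signal ratio slope over the read window, or its plate-corrected B-score, at least 3 SD from the plate mean, either direction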;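 note: B-score of the F/F0 ratio slope over 7 to 12 s after thallium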
14-3-3 Bad inh: disrupts binding of bovine 14-3-3 zeta to phospho-Bad peptide; inhibition, % at 21.7 µM; 0.71% of 220,000 active; P63103; TR-FRET 14-3-3zeta/Dy647-pBad peptide displacement, 1 h; AID 781;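 active = inhibition above about 70%, limit read from the data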;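 note: 0% = full 14-3-3 plus peptide FRET controls and 100% = background without 14-3-3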
WT yeast gro inh: growth inhibition of WT yeast, mitochondrial fusion screen | mitochondrial fusion phenotypic screen, WT strain | 2.1% of 190,000 active | inhibition, % at 10 µM | AID 1362; in the data active = inhibition above about 58%; tested in S. cerevisiae
RBBP9 inhibitor: inhibitors of human serine hydrolase RBBP9. O75884. recombinant RBBP9, FP-Rh probe fluorescence polarization. inhibition, % at 7.94 µM. 0.2% of 220,000 active. AID 1515;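 active = inhibition above the campaign mean of all tested compounds plus 3 SD, cut at about 14% in these data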;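 note: plate controls were DMSO wells with RBBP9 for no effect and wells lacking RBBP9 protein for full effect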
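Test system: recombinant human RBBP9. Quantity: 2.5 µM RBBP9 dispensing solution, before mixing. Detection: FP readout at 525/598 nm. Reagent: Serine-hydrolase probe FP-Rh, 375 nM pre-mixing. Measure: % inhibition. Control set: DMSO-treated enzyme wells and wells lacking RBBP9. Buffer or medium: Tris-NaCl-Pluronic buffer, pH 8.0. Times: preincubation 30 min plus labeling 45 min at 25 °C.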
NCF1 inh: blocks human p47phox regulatory protein of NADPH oxidases. p47phox/p22phox peptide binding, fluorescence polarization, 2 h. inhibition, % at 24.7 µM. 0.53% of 220,000 active;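 active = inhibition above about 30%, limit read from the data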;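 note: 0% = p47phox with labelled peptide and 100% = labelled peptide alone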
ROMK retest: human ROMK channel modulation, retest confirmation. shares compounds with ROMK mod. ROMK thallium flux, fluorescence ratio; stronger effect = lower value. normalized thallium flux (F/F0 slope) at 10 µM. 54% of 3,000 active;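 active = Flux at 10 µM at least 3 SD below or above vehicle control mean in one or both replicates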
* hit, by the source's call; i = inactive; / = not tested or not shown.

SMILES | Cl transport mod | ROMK mod | 14-3-3 Bad inh | WT yeast gro inh | RBBP9 inhibitor | NCF1 inh | ROMK retest
CCn1c(SCc2nc(-c3cccs3)no2)nnc1-c1c[nH]c2ccccc12 | -0.82 | / | -12 | 10 | -3 | -33 | 0.057*
CC(C)CC(C(=O)N1CCc2ccccc2C1)N1C(=O)c2ccccc2C1=O (stereo not drawn) | -2.1 | -3.5* | -1 | 1 | -12 | -14 | 0.057*
NNC(=O)c1cccc(COc2ccccc2Br)c1 | -0.47 | / | -8 | 44 | -11 | -3 | /
Nc1c(C(=O)NCC2CCCO2)sc2nc3c(c(-c4ccco4)c12)CC/C3=C\c1ccco1 (stereo not drawn) | 0.052 | / | 2 | 12 | 3 | 14 | /
Cc1ccc([N+](=O)[O-])cc1N=C(c1ccc([N+](=O)[O-])cc1)N1CCOCC1 | 0.021 | -0.44 | -13 | 9 | -8 | -12 | /
COc1cc(/C=C/C(=O)OCC(=O)NC2CC2)cc(S(=O)(=O)N2CCc3ccccc32)c1OC | -1.1 | -18* | -1 | -2 | -4 | -11 | 0.071
CCc1ccc2nc(SCC(=O)Nc3nnc(C)s3)c(C)cc2c1 | 0.73 | 0.92 | 6 | -4 | -5 | 6 | 0.091
CC(=C\c1ccccc1)/C=C1/SC(=O)N(CCCC(=O)Nc2ccc(C(=O)O)cc2)C1=O | -4.2 | -0.9 | -1 | -14 | 1 | -13 | /
CCC(CC)C(=O)Nc1c2cnn(-c3ccccc3)c2nc(=O)n1-c1ccccc1 | -3 | -5* | 29 | 0 | -3 | -6 | 0.052*
O=C(C1CC(Cl)CN1S(=O)(=O)c1ccc(Cl)cc1)N1CCOCC1 (stereo not drawn) | -1.3 | -2* | -3 | -1 | 10 | -7 | 0.087
CCOC(=O)/C(=C/c1c(C)n(C)c2ccc([N+](=O)[O-])cc12)C(C)=O | / | -4.2* | -1 | -10 | -2 | -3 | 0.046*
CCOC(=O)Nc1nc(-c2ccccc2)c(C(=O)c2ccccc2)s1 | -0.88 | 3.6* | -40 | 19 | -2 | -12 | 0.082
N#C/C(=C\c1cccnc1)C(=O)Nc1ccccc1 | -0.89 | -4.2* | -1 | -5 | 4 | -24 | 0.053*
CC(=O)NC12CC3CC(C1)CC(C(=O)OCC(=O)NC(=O)c1cccn1C)(C3)C2 | 0.34 | -0.34 | -18 | 0 | -6 | -7 | /
O=C(CC1SCCNC1=O)Nc1cccc([N+](=O)[O-])c1 (stereo not drawn) | -0.092 | / | 3 | / | -11 | -6 | /
O=C(CNc1ccc(Cl)cc1)c1ccc(Br)cc1 | -0.084 | 2.7* | -6 | 3 | 0 | -2 | 0.086
N#CC1=C(N)N(c2ccccc2)C(c2ccccc2)C1(C#N)C#N (stereo not drawn) | 0.53 | -3* | / | 2 | -5 | / | 0.055*
CCN(CC(=O)Nc1ccc(C(=O)Nc2ccc(OC)cc2)cc1)Cc1nc2ccccc2c(=O)[nH]1 | / | / | -7 | / | -3 | -20 | /
COc1ccccc1Nc1nc(C)cc(C)c1C(N)=O | -0.087 | 0.099 | 3 | -5 | -4 | -7 | /
O=C(NCC(c1ccco1)N1CCCCC1)c1ccc(OCc2ccccc2)cc1 (stereo not drawn) | / | -3.2* | -6 | 71* | 0 | -1 | 0.07
CC(C)C(=O)N1CCN(c2ccc(NC(=O)c3cccs3)cc2Cl)CC1 | -0.92 | -0.25 | -1 | -5 | 0 | -9 | /
CC(=O)NCCc1nc2ccccc2n1Cc1cc(C)ccc1C | 0.62 | -0.83 | 3 | / | 5 | -6 | /
O=C(Nc1ccc(Cl)cc1)C1=Cc2cc(Cl)ccc2OC1 | -1.8 | -0.029 | 4 | -5 | -2 | -2 | /
CC1=C/C(=C\C=C(C#N)C#N)N(C)c2ccccc21 | -2 | -4* | 29 | / | -5 | -172 | 0.041*
O=c1nc(Nc2ccccc2)oc2ccccc12 | 0.22 | 0.38 | -7 | / | -11 | -7 | /
SMILES | Cl transport mod | ROMK mod | 14-3-3 Bad inh | WT yeast gro inh | RBBP9 inhibitor | NCF1 inh | ROMK retest
CC(=O)Nc1ccc(S(=O)(=O)NCC(=O)OCC(=O)N2CCCc3ccccc32)cc1 | -0.47 | 0.19 | -6 | -8 | -10 | -7 | /
O=S(=O)(c1cnc(Cl)c(Br)c1)N1CCN(c2ncccn2)CC1 | 0.2 | / | 1 | / | -15 | -9 | /
c1ccc2c(c1)oc1c(NCCN3CCOCC3)ncnc12 | / | / | 58 | -31 | -6 | -5 | /
N#C/C(=C\c1ccncc1)c1nc2ccccc2[nH]1 | -0.5 | -5.2* | -9 | -7 | 4 | -12 | 0.051*
CCN(c1ccccc1)c1ncnc2c1cnn2-c1ccccc1 | / | / | 0 | 1 | 4 | -9 | 0.055*
COc1ccc(Cn2c(O)c(/C=N/NC(=O)c3cccnc3)c3ccccc3c2=O)cc1 | -2.3 | -5.5* | -46 | 28 | 4 | -31 | 0.032*
COc1ccc(OC)c(C(c2nnnn2CCc2ccccc2)N2CCC(C(N)=O)CC2)c1 (stereo not drawn) | -0.13 | / | 11 | 5 | -11 | -6 | /
O=C(Oc1coc(CSc2ncccn2)cc1=O)c1ccccc1[N+](=O)[O-] | 0.01 | 0.041 | 5 | 9 | -6 | 4 | 0.088
CCOC(=O)CCNC(=O)c1ccccc1Br | -0.31 | / | 10 | -14 | -3 | -10 | 0.076
COc1ccccc1CNS(=O)(=O)N(C)C | 0.86 | -0.3 | -6 | 6 | -7 | -18 | /
N#CCNc1ccc([N+](=O)[O-])cc1C#N | 0.082 | -0.89 | -2 | / | -5 | -17 | /
CCCCn1nnc(NC(=O)c2ccc(-c3cccc(Cl)c3)o2)n1 | -2.2 | / | 13 | 35 | -6 | -21 | /
COC(=O)c1cccc(NC(=S)Nc2ccccc2Cl)c1 | 0.7 | 0.031 | 1 | / | 10 | -6 | /
CCOC(=O)C(C)Sc1cc(CS(=O)(=O)c2ccccc2)nc(-c2ccccc2)n1 (stereo not drawn) | -0.47 | / | -10 | 23 | -8 | -2 | /
Cc1nc2c(sc3nc4c(cc32)COC(C)(C)C4)c(=O)n1CC(=O)NCc1ccco1 | -0.17 | 4.1* | 2 | -3 | -9 | 1 | 0.09
O=C(C1CCN(CCCc2ccccc2)CC1)N(CCc1ccccc1)Cc1ccccc1 | -1.1 | -5* | 33 | 34 | 2 | -6 | 0.05*
O=C1NC(=S)N/C1=C\c1ccc(Oc2ccc(C(F)(F)F)cc2[N+](=O)[O-])c(Cl)c1 | 0.73 | / | -3 | / | -7 | -11 | /
O=C(NCCc1ccccc1)c1nc2c(nnn2Cc2ccccc2Cl)c(=O)[nH]1 | -1.4 | / | 9 | -16 | -4 | -12 | /
O=C(C1=C[C@H](C2CCCCC2)C[C@H](OCc2ccc(CO)cc2)O1)N1CCOCC1 | -0.55 | / | -2 | 6 | -5 | / | /
Cc1ccc(CNc2nc(Cl)c(C#N)s2)cc1 | 0.64 | 1.1* | -2 | -9 | -3 | 5 | 0.081
CCOc1cc(-c2cc(-c3ccc(N)cc3)nc(N)c2C#N)ccc1O | -2.8 | 5* | / | 14 | 1 | -16 | 0.09
